Laboratory results from PubChem BioAssay AID504392 (Broad Institute, 2011).
Active and inactive are the calls of the source.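 How the source made its calls: active means fitted curve rising past 10% caspase activation at or below the top valid dose; inactive means activity opposite to the expected rise, or the rest.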

Test: caspase activation in wild-type MEFs, dose response, counter-screen for Bcl2-A1 inhibitor project, cell-based, wild-type MEF, caspase luminescence, dry powder, set 2 (AID 504392)
Conditions: CaspaseGlo luminescence, 3 h; series mostly up to 35 µM; caspase activation: at the top concentration
In short: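 Material: unprimed wild-type MEF cells; amount: 2500 cells per well; read-out basis: caspase activation; doses: pin-transferred compound; medium: RPMI-1640 growth medium with 10% FBS; timing: 3 h compound at 37 °C, 1 h reagent at RT; signal: CaspaseGlo luminescence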
In the case of `O=c1oc2ccccc2c(Cl)c1[N+](=O)[O-]`, the “caspase activation” value is reported as -2.49% (inactive). For `CCOCCCNc1c([N+](=O)[O-])c(=O)n(C)c2ccccc12`, the “caspase activation” value was -0.369% (inactive). With `Cc1ccc(Sc2c([N+](=O)[O-])c(=O)oc3ccccc23)cc1` the “caspase activation” value was -1.99% (inactive). With `Cn1c(=O)c([N+](=O)[O-])c(Oc2ccccc2)c2ccccc21` the “caspase activation” value was 0.176% (inactive). With `Cn1c(=O)c([N+](=O)[O-])c(-n2cnc3ccccc32)c2ccccc21` the “caspase activation” value was 2.49% (inactive). In the case of `O=c1oc2ccccc2c(N2CCCCC2)c1[N+](=O)[O-]`, the “caspase activation” value is reported as -1.15% (inactive). In the case of `O=c1oc2ccccc2c(Nc2cc(Cl)cc(Cl)c2)c1[N+](=O)[O-]`, the “caspase activation” value is reported as -0.747% (inactive). For `Cn1c(=O)c([N+](=O)[O-])c(Cl)c2ccccc21`, the “caspase activation” value was -0.325% (inactive). In the case of `Cc1ccc(Sc2c([N+](=O)[O-])cnc3ccccc23)cc1`, the “caspase activation” value is reported as 0.971% (inactive). In the case of `Cn1c(=O)c([N+](=O)[O-])c(Nc2ccc(Cl)cc2)c2ccccc21`, the “caspase activation” value is reported as 0.621% (inactive). With `CN1C(=O)C(C)(C)N(Cc2ccccc2)c2ccccc21` the “caspase activation” value was -0.09% (inactive). In the case of `Cc1ccc(Sc2c([N+](=O)[O-])c(=O)n(C)c3ccccc23)cc1`, the “caspase activation” value is reported as 1.94% (inactive). For `O=c1oc2ccccc2c(Sc2ccccc2)c1[N+](=O)[O-]`, the “caspase activation” value was -2.63% (inactive). For `O=C(Oc1cccc(/C=N/Nc2nc(Nc3ccccc3)nc(N3CCOCC3)n2)c1)c1ccco1`, the “caspase activation” value was 0.185% (inactive). For `CCOC(=O)N1CCN(c2c([N+](=O)[O-])c(=O)n(C)c3ccccc23)CC1`, the “caspase activation” value was 0.376% (inactive). For `Cc1ccc(Sc2cc(=O)n(C)c3ccccc23)cc1`, the “caspase activation” value was -2.63% (inactive). For `CCSc1c([N+](=O)[O-])c(=O)oc2ccccc12`, the “caspase activation” value was -0.856% (inactive). In the case of `O=[N+]([O-])c1cnc2ccccc2c1Sc1ccccc1`, the “caspase activation” value is reported as -0.231% (inactive). In the case of `Cc1ccc(Nc2c([N+](=O)[O-])c(=O)n(C)c3ccccc23)cc1`, the “caspase activation” value is reported as 0.135% (inactive). In the case of `Cc1ccc(Nc2c([N+](=O)[O-])c(=O)oc3ccccc23)cc1`, the “caspase activation” value is reported as 0.158% (inactive).
